Measured values gathered from unrelated publications.
Protocols differ between the studies behind these lines.
Target: Serine/threonine-protein kinase BRSK2 (BRSK2, Homo sapiens, UniProt Q8IWQ3)
Residues used in one study (Q8IWQ3 1-736): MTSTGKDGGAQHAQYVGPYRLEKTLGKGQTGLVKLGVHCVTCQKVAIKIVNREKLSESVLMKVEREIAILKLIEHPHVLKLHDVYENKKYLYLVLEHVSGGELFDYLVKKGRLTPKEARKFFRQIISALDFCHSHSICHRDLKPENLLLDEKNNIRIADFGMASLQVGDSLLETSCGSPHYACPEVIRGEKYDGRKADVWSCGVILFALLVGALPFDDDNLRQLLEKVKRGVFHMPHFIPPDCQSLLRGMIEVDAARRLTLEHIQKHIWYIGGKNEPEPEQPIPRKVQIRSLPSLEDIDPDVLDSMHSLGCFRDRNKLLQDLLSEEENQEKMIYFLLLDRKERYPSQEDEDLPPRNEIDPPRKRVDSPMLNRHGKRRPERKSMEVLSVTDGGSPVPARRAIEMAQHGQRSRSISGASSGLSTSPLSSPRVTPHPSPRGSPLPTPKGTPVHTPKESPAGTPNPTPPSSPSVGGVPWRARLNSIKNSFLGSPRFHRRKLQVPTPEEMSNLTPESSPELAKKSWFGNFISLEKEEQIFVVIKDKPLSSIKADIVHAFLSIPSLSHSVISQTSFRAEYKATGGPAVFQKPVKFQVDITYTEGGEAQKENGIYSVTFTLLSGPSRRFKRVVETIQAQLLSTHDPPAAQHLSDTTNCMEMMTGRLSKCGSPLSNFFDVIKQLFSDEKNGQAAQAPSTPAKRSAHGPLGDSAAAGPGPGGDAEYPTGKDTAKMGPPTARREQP

| SMILES | read-out | action | technique | tested at | quantity | value |
| --- | --- | --- | --- | --- | --- | --- |
| CN(C)C(=O)Cn1cc(-c2nc([C@@](C)(c3ccc(-c4cnc(N)nc4)cc3)C3CC3)no2)cn1 | cell-free assay | – | competition with immobilised ligand | 1 µM | remaining binding | 100% |
| Cc1sc(C(=O)NC2COC2)cc1-n1cc(NC(=O)Nc2c(F)cccc2Cl)cn1 | enzyme activity | inhibitor | – | 10 µM | remaining activity | 102% |
| CC(C)(C)C(=O)c1sc(NC2CCCCC2)nc1N | enzyme activity | inhibitor | – | 10 µM | remaining activity | 95% |
| FC(F)(F)Oc1cccc(-c2cnc3ccc(-c4ccncc4)nn23)c1 | enzyme activity | inhibitor | radiometric | 5 µM | activity vs control | 99% |
| CCOC(=O)c1cc2cc(-c3cc(C(=O)NCc4ccc(C(=O)O)cc4)nn3C)ccc2[nH]1 | cell-free assay | – | competition with immobilised ligand | 0.1 µM | remaining binding | 67% |
| O=C1Nc2ccc(Cl)cc2C1=Cc1cc(Cl)c(O)c(Cl)c1 | cell-free assay | – | – | 0.5 µM | remaining signal | 77.2% |
| CC(C)(O)[C@H]1CC[C@H](Nc2ccc3ncc(-c4cccc(C(F)(F)F)c4)n3n2)CC1 | enzyme activity | inhibitor | – | 1 µM | remaining activity | 94.4% |
| CC/C(=N\NC(=O)NCc1cccc(O)c1)c1ccc(O)c(C)c1O | enzyme activity | inhibitor | – | 0.1 µM | inhibition | 3.7% |
| CCN(CC)c1ccc(C2=NNC(=O)CC2C)cc1[N+](=O)[O-] (stereo not shown) | enzyme activity | inhibitor | – | 10 µM | remaining activity | 104% |
| CSc1cccnc1N1CCN(Cc2nc3ccccc3[nH]2)CC1 | cell-free assay | – | competition with immobilised ligand | 1 µM | remaining binding | 100% |
| COc1cc(Nc2cnc(C#N)c(O[C@H](C)CN(C)C)n2)ncc1-c1cnn(C)c1 | enzyme activity | inhibitor | radiometric | 10 µM | remaining activity | 14% |
| COc1cc(Cl)c(C(=O)N[C@@H](CN[C@H]2CC[C@@H](N)CC2)Cc2ccc(C#N)cc2)cc1-c1ccc(CN[C@H](C)c2ccc(C)cc2)o1 | enzyme activity | inhibitor | – | 1 µM | remaining activity | 99% |
| CCCS(=O)(=O)Nc1ccc(F)c(C(=O)c2c[nH]c3ncc(-c4ccc(Cl)cc4)cc23)c1F | enzyme activity | inhibitor | – | 1 µM | inhibition | < 10% |
| O=C1NC(=O)c2cc(Nc3ccc(F)cc3)c(Nc3ccc(F)cc3)cc21 | cell-free assay | – | – | 0.5 µM | remaining signal | 96.8% |
| O=C(Nc1cnn(-c2csc(C(=O)NC3COC3)c2)c1)Nc1c(F)cccc1Cl | enzyme activity | inhibitor | – | 5 µM | remaining activity | 100% |
| CS(=O)(=O)N1CCCC(NC(=O)[C@H](CCC2CCCCC2)NC(=O)c2ccc(CNC(=O)c3cnc4ccccn34)cc2)C1 (stereo partly shown) | cell-free assay | – | competition with immobilised ligand | 0.1 µM | remaining binding | 100% |
| COc1ccc(COc2ccc(Cc3cnc(N)nc3N)cc2OC)cc1 | cell-free assay | – | – | 0.5 µM | remaining signal | 96.8% |
| CN1CC(Oc2cnc(C#N)cc2-c2ccn3nc(NC(=O)C4CC4)cc3c2)C1 | enzyme activity | inhibitor | – | 1 µM | inhibition | 16% |
| Cc1cnc(NC2CCOCC2)nc1-n1cnc(C(=O)NC(CN)c2cc(F)cc(Cl)c2)c1 (stereo not shown) | enzyme activity | inhibitor | radiometric | 1 µM | remaining activity | 42% |
| CC(C)(C)c1nc(-c2cccc(NS(=O)(=O)c3c(F)cccc3F)c2F)c(-c2ccnc(N)n2)s1 | enzyme activity | inhibitor | radiometric | 1 µM | remaining activity | 50% |
| Cc1cc(NC(=O)c2cccc(S(F)(F)(F)(F)F)c2)cc(-n2ccn3nc(-c4cccnc4)cc23)c1 | cell-free assay | – | competition with immobilised ligand | 1 µM | remaining binding | 100% |
| Cn1c(=O)n(-c2ccc(C(C)(C)C#N)cc2)c2c3cc(-c4cnc5ccccc5c4)ccc3ncc21 | enzyme activity | inhibitor | – | 10 µM | remaining activity | 89% |
| Cc1cc(-n2nc(Cc3cc(F)cc(C(F)(F)F)c3)nc2C)ccc1C(N)=O | cell-free assay | – | competition with immobilised ligand | 1 µM | remaining binding | 77% |
| CNC(=O)c1cc(Oc2ccc(NC(=O)Nc3ccc(Cl)c(C(F)(F)F)c3)cc2)ccn1 | cell-free assay | – | – | 0.5 µM | remaining signal | 103% |
| CC(=O)c1c(NS(C)(=O)=O)c2cc(-c3ccc(Cl)cc3)c(-c3ccc(Cl)cc3Cl)nc2n(C)c1=O | cell-free assay | – | competition with immobilised ligand | 1 µM | remaining binding | 90% |
| Cc1ccc(NC(=O)c2ccc(C)c(C(F)(F)F)c2)cc1C#Cc1nn(C2CCC(O)CC2)c2ncnc(N)c12 (stereo not shown) | cell-free assay | – | – | 10 µM | remaining signal | 93% |
| CCc1ccccc1C(=O)Nc1n[nH]c2c(C)c(F)c(C3C(C#N)=C(C)N(C)C(C)=C3C#N)cc12 | cell-free assay | – | competition with immobilised ligand | 1 µM | remaining binding | 36% |
| Cc1ccc(Nc2nccc(N(C)c3ccc4c(C)n(C)nc4c3)n2)cc1S(N)(=O)=O | enzyme activity | inhibitor | – | 0.3 µM | inhibition | 1% |
